Legend:
[1] = Cytotoxicity against human K2 O/E cells over expressing tetracycline inducible IP6K2 protein assessed as cell survival; assay type: functional
Outline: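 Stable tetracycline-inducible Myc-IP6K2 HEK293 line. IP6K2 overexpression induced with 1 μg/mL tetracycline for 24 h; wild-type control cells got vehicle alone. Cells then exposed to 25 nM drug or DMSO (no drug) for 48 h. Viability read by CCK-8 assay and expressed relative to control set at 100%.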

[2] = Potency index, ratio of novobiocin IC50 to compound IC50 for HSP90 HSP90
[3] = system: HCT-116; test: Growth inhibition of human HCT116 cells at 5 uM after 24 hrs by [3H]thymidine uptake assay; assay type: functional; conditions: read-out: GI
[4] = Growth inhibition of human PL45 cells at 5 uM after 24 hrs by [3H]thymidine uptake assay; assay type: functional; conditions: read-out: GI
[5] = Growth inhibition of Pancreatic cancer cells; assay type: functional, cell-based; conditions: Cancer cell lines
[6] = Inhibition of HSP90
[7] = system: HCT-116; test: Growth inhibition of human HCT116 cells at 50 nM after 24 hrs by [3H]thymidine uptake assay; assay type: functional; conditions: read-out: GI
[8] = Growth inhibition of human PL45 cells at 125 nM after 24 hrs by [3H]thymidine uptake assay; assay type: functional; conditions: read-out: GI
[9] = system: HCT-116; test: Growth inhibition of human HCT116 cells at 10 nM after 24 hrs by [3H]thymidine uptake assay; assay type: functional; conditions: read-out: GI
[10] = Growth inhibition of human PL45 cells at 1 nM after 24 hrs by [3H]thymidine uptake assay; assay type: functional; conditions: read-out: GI
[11] = Growth inhibition of human PL45 cells at 1000 nM after 24 hrs by [3H]thymidine uptake assay; assay type: functional; conditions: read-out: GI
[12] = Growth inhibition of human PL45 cells after 24 hrs by [3H]thymidine uptake assay; assay type: functional, cell-based
[13] = system: HCT-116; test: Growth inhibition of human HCT116 cells at 200 nM after 24 hrs by [3H]thymidine uptake assay; assay type: functional; conditions: read-out: GI
[14] = Growth inhibition of human WS1 cells at 1000 nM after 24 hrs by [3H]thymidine uptake assay; assay type: functional; conditions: read-out: GI
[15] = Growth inhibition of human WS1 cells at 250 nM after 24 hrs by [3H]thymidine uptake assay; assay type: functional; conditions: read-out: GI
[16] = Growth inhibition of human WS1 cells at 125 nM after 24 hrs by [3H]thymidine uptake assay; assay type: functional; conditions: read-out: GI
[17] = Growth inhibition of human WS1 cells at 500 nM after 24 hrs by [3H]thymidine uptake assay; assay type: functional; conditions: read-out: GI
[18] = Growth inhibition of human PL45 cells at 500 nM after 24 hrs by [3H]thymidine uptake assay; assay type: functional; conditions: read-out: GI
[19] = Growth inhibition of human PL45 cells at 250 nM after 24 hrs by [3H]thymidine uptake assay; assay type: functional; conditions: read-out: GI
[20] = Growth inhibition of human WS1 cells after 24 hrs by [3H]thymidine uptake assay; assay type: functional, cell-based
[21] = Growth inhibition of human PL45 cells at 62.5 nM after 24 hrs by [3H]thymidine uptake assay; assay type: functional; conditions: read-out: GI
[22] = system: HCT-116; test: Growth inhibition of human HCT116 cells after 24 hrs by [3H]thymidine uptake assay; assay type: functional, cell-based
[23] = system: HCT-116; test: Growth inhibition of human HCT116 cells at 20 nM after 24 hrs by [3H]thymidine uptake assay; assay type: functional; conditions: read-out: GI
[24] = system: HCT-116; test: Growth inhibition of human HCT116 cells at 100 nM after 24 hrs by [3H]thymidine uptake assay; assay type: functional; conditions: read-out: GI
[25] = Growth inhibition of human WS1 cells at 62.5 nM after 24 hrs by [3H]thymidine uptake assay; assay type: functional; conditions: read-out: GI
[26] = Growth inhibition of human WS1 cells at 1 nM after 24 hrs by [3H]thymidine uptake assay; assay type: functional; conditions: read-out: GI

With `CC(C)C[C@@H]1NC(=O)[C@H](Cc2ccccc2)NC(=O)[C@@H](CC(C)C)NC(=O)[C@@H](C(C)C)NC(=O)[C@H](CC(C)C)NC(=O)[C@H](CC(C)C)NC(=O)[C@H](Cc2ccccc2)NC(=O)[C@@H](CC(C)C)NC(=O)[C@@H](C(C)C)NC(=O)[C@H](CC(C)C)NC1=O` the Survival [1] was 3%, the Ratio IC50 [2] was 50000 and the inhibition of growth at 5 µM [3] was 99%. For the same molecule, the inhibition of growth at 5 µM [4] was 99%, the IC50 [5] was 1 nM and the EC50 [6] was 2 nM.
Work on `C=CCNC1=C2C[C@@H](C)C[C@H](OC)[C@H](O)[C@@H](C)/C=C(\C)[C@H](OC(N)=O)[C@@H](OC)/C=C\C=C(/C)C(=O)NC(=CC1=O)C2=O` [TANESPIMYCIN] yielded an inhibition of growth at 0.05 µM [7] of 54%, an inhibition of growth at 0.125 µM [8] of 99% and an inhibition of growth at 0.01 µM [9] of 0%. The inhibition of growth at 0.001 µM [10] was 11.4%, the inhibition of growth at 1 µM [11] was 99% and the IC50 [12] was 7.7 nM. For the same molecule, the inhibition of growth at 0.2 µM [13] was 79%, the inhibition of growth at 1 µM [14] was 77.8% and the inhibition of growth at 0.25 µM [15] was 66%. For the same molecule, the inhibition of growth at 0.125 µM [16] was 73.2%, the inhibition of growth at 0.5 µM [17] was 76.3% and the inhibition of growth at 0.5 µM [18] was 99%. For the same molecule, the inhibition of growth at 0.25 µM [19] was 99%, the IC50 [20] was 31.8 nM and the inhibition of growth at 0.0625 µM [21] was 98%. The IC50 [22] was 56.5 nM, the inhibition of growth at 0.02 µM [23] was 12% and the inhibition of growth at 0.1 µM [24] was 72%. For the same molecule, the inhibition of growth at 0.0625 µM [25] was 51.7% and the inhibition of growth at 0.001 µM [26] was 18%.
With `CO[C@@H]1[C@@H](OC(N)=O)[C@@H](O)[C@H](Oc2ccc3c(O)c(NC(=O)c4ccc(O)c(CC=C(C)C)c4)c(=O)oc3c2C)OC1(C)C` [NOVOBIOCIN] the EC50 [6] was 100000 nM.
`CC(C)C[C@@H]1NC(=O)[C@H](C(C)C)NC(=O)[C@H](CC(C)C)NC(=O)[C@@H](CC(C)C)NC(=O)[C@@H](Cc2ccccc2)NC(=O)[C@H](CC(C)C)NC(=O)[C@H](C(C)C)NC(=O)[C@H](CC(C)C)NC(=O)[C@@H](CC(C)C)NC(=O)[C@@H](Cc2ccccc2)NC1=O` showed an inhibition of growth at 5 µM [3] of 0% and an inhibition of growth at 5 µM [4] of 12%.
